In paper PMC3313494 (Journal of the American Chemical Society, 2012):
Ends that are not written are not given here.

Legend:
SIRT1 = biological target: T1, SIRT1 (Homo sapiens, UniProt Q96EB6); test: HPLC deacetylation assay, SIRT1; assay type: biochemical; settings: 0.07 μM (1U) SIRT1, 500 μM NAD, peptide 0–500 μM, pH 8.0, 37°C, 0–20 min, at least duplicate
T1 sequence (Q96EB6 1-747): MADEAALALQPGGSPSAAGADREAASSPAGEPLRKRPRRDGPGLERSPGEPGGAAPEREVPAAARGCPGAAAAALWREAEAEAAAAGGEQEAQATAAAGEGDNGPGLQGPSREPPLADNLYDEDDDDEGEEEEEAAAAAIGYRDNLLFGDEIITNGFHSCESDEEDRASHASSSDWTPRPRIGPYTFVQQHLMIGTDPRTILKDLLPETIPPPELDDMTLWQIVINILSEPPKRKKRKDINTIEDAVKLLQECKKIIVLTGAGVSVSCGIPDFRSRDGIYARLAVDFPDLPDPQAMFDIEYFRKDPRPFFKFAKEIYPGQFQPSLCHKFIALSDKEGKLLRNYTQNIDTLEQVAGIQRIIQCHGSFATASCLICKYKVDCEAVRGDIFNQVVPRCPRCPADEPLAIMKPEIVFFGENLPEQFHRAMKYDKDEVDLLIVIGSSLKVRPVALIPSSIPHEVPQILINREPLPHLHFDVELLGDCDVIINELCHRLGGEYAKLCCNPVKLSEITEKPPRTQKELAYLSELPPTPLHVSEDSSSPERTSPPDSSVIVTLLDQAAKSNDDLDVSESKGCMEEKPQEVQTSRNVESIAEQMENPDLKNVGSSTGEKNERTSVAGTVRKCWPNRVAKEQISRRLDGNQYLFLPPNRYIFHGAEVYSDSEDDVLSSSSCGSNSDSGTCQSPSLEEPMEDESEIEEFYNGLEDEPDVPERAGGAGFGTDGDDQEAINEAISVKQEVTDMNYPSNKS

Sir2Tm = Sir2Tm (Thermotoga maritima, UniProt Q9WYW0); test: HPLC deacetylation assay, Sir2Tm; assay type: biochemical, bacterial; settings: pH 8.0, 37°C
Summary of the method: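 Enzyme addition at 37°C started the reaction; Sir2Tm was refolded from inclusion bodies, ~90% pure. Aliquots at 0, 5, 10, 20 min were acid-quenched, urea-treated, ultrafiltered and resolved by C18 reverse-phase HPLC; integrated peak areas gave rate constants.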

sirtuins = test: Turnover of biotin-NAD as NAD alternate substrate; assay type: biochemical; settings: 6-biotin-17-NAD; Supplemental Figure S12
monoamine oxidases = settings: used in the treatment of clinical depression; cited from earlier work

Sequence of Sir2Tm (Q9WYW0 whole entry): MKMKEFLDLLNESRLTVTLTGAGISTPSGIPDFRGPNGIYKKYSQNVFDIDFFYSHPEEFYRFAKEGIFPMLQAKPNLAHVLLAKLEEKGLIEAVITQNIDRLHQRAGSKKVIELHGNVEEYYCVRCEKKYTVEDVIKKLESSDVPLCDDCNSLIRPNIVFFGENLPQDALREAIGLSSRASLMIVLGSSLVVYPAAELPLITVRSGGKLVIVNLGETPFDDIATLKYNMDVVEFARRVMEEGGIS

**Q.** Which “deacetylation rate (apparent kcat)” value (SIRT1) does the source give for “K382KAc: corresponding natural acetylated substrate, p53 (372–389) peptide containing acetyl-lysine at 382 (KKGQSTSRHKK(Ac)LMFKTEG; UniProt P04637 372-389, looked up, fragment)” here?
**A.** 0.205 ± 0.012 s⁻¹

**Q.** And the “deacetylation rate (apparent kcat)” value (Sir2Tm; 0.3–0.15 μM Sir2Tm, 500 μM NAD, peptide 0–500 μM, 0–20 min, HPLC, at least duplicate)?
**A.** 0.18 ± 0.025 s⁻¹

**Q.** And the Km (Sir2Tm; steady-state kinetics, Sir2Tm, 0.5 mM NAD, p53 (372–389) peptides)?
**A.** 71.8 ± 24.5 µM

**Q.** Which “use as NAD alternate substrate by sirtuins” value (sirtuins) does the source give for 6-biotin-17-NAD here?
**A.** can be turned over by sirtuins as an NAD alternate substrate

**Q.** With `NNCCc1ccccc1` [phenethylhydrazine] as the molecule, how does the monoamine oxidase inhibition (monoamine oxidases) read?
**A.** well-established inhibitor of monoamine oxidases
